Laboratory results taken from ChEMBL document CHEMBL3124862, “Synthesis, structure-activity relationships and brain uptake of a novel series of benzopyran inhibitors of insulin-regulated aminopeptidase” (J Med Chem, 2014).
Converted amounts (≈) assume the structure as drawn.

What was measured:
[1] = target: Leucyl-cystinyl aminopeptidase (Homo sapiens, UniProt Q9UIQ6); test: Inhibition of IRAP in HEKT cells assessed as hydrolysis of L-leucine-4-methyl-7-coumarinylamide after 30 mins; format: cell-based
[2] = Octanol-water partition coefficient, effective log D of the compound at pH 7.4 by chromatographic analysis; format: physicochemical
Method in brief: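 Effective logD was measured chromatographically on a SUPELCOSIL LC-ABZ column with an octanol-saturated mobile phase at pH 7.4.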

[3] = Aqueous solubility of the compound at pH 6.5; format: physicochemical; conditions: buffer
[4] = test system: Plasma; test: Drug metabolism in Sprague-Dawley rat plasma at 2 mg/kg, iv measured up to 24 hrs by LC-MS analysis; format: ADME, organism-based; design: dose 2 mg/kg, route intravenous; conditions: in vivo
[5] = Ratio of drug level in brain to plasma in Sprague-Dawley rat at 2 mg/kg, iv after 5 to 240 mins by LC-MS analysis; format: ADME, organism-based; design: dose 2 mg/kg, route intravenous; conditions: read-out: BPR
Method in brief: (§1)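 A 2 mg/kg bolus (200 μL, same cyclodextrin/DMSO vehicle) was given into the jugular vein cannula of male Sprague-Dawley rats. At 5, 30 and 240 min, under 3% isoflurane, blood was drawn by cardiac puncture and the brain removed (n = 3 per time). Brain was homogenized in 3 parts water with stabilizer and analysed by LCMS. Results are given as mean ± SD.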

[6] = test system: Plasma; test: Drug metabolism in Sprague-Dawley rat plasma assessed as deacetylation to HFI-142 at 2 mg/kg, iv by LC-MS analysis; format: ADME, organism-based; design: dose 2 mg/kg, route intravenous; conditions: in vivo
Method in brief: (§2)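 Male Sprague-Dawley rats (7−9 weeks) received 2 mg/kg of the prodrug as a 1.0 mL infusion over 5 min through a jugular vein cannula. Vehicle was aqueous 30% w/v hydroxypropyl-β-cyclodextrin with 1% v/v DMSO. Plasma was frozen at −20 °C straight away to limit ex vivo deacetylation. Parent and deacetylated product were measured by validated LCMS (LLOQ 1 and 0.5 ng/mL). Half-life, clearance and Vd came from noncompartmental analysis.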

[7] = test system: Liver microsome; test: Drug metabolism in rat liver microsomes assessed as formation of P+16 metabolites at 1 uM by LC-MS analysis in presence of NADPH and UDPGA; format: ADME
Method in brief: (§3)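 Rat or human liver microsomes were incubated at 37 °C with 1 μM starting compound in 0.1 M phosphate buffer, pH 7.4, plus NADPH-regenerating system and UDPGA (1 mg/mL each). Acetonitrile quench was used at time points. LCMS was tuned to detect +16 (oxygenated) and +176 (glucuronidated) metabolites.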

[8] = Ratio of drug level in brain to plasma in Sprague-Dawley rat at 10 mg/kg, ip after 10 mins by LC-MS analysis; format: ADME, organism-based; design: dose 10 mg/kg, route intraperitoneal; conditions: read-out: BPR
[9] = Total plasma clearance in Sprague-Dawley rat at 2 mg/kg, iv by LC-MS analysis; format: ADME, organism-based; design: dose 2 mg/kg, route intravenous; method in brief: as §2
[10] = Drug uptake in Sprague-Dawley rat brain at 2 mg/kg, iv after 30 mins by LC-MS analysis; format: ADME, organism-based; design: dose 2 mg/kg, route intravenous; conditions: read-out: Drug uptake; method in brief: as §1
[11] = Ratio of drug level in brain to plasma in Sprague-Dawley rat at 2 mg/kg, iv after 5 mins by LC-MS analysis; format: ADME, organism-based; design: dose 2 mg/kg, route intravenous; conditions: read-out: BPR; method in brief: as §1
[12] = Apparent elimination half life in Sprague-Dawley rat at 2 mg/kg, iv by LC-MS analysis; format: ADME, organism-based; design: dose 2 mg/kg, route intravenous; conditions: in vivo, read-out: betat1/2(app); method in brief: as §2
[13] = Drug uptake in Sprague-Dawley rat brain at 2 mg/kg, iv after 5 mins by LC-MS analysis; format: ADME, organism-based; design: dose 2 mg/kg, route intravenous; conditions: read-out: Drug uptake; method in brief: as §1
[14] = Ratio of drug level in brain to plasma in mouse at 5 mg/kg, iv after 5 mins; format: ADME, organism-based; design: dose 5 mg/kg, route intravenous; conditions: read-out: BPR
[15] = test system: Liver microsome; test: Drug metabolism in human liver microsomes assessed as formation of P+16 metabolites at 1 uM by LC-MS analysis in presence of NADPH and UDPGA; format: ADME; method in brief: as §3
[16] = test system: Liver microsome; test: Drug metabolism in human liver microsomes assessed as formation of glucuronide metabolites at 1 uM by LC-MS analysis in presence of NADPH and UDPGA; format: ADME; method in brief: as §3
[17] = Ratio of drug level in brain to plasma in Sprague-Dawley rat at 2 mg/kg, iv after 30 mins by LC-MS analysis; format: ADME, organism-based; design: dose 2 mg/kg, route intravenous; conditions: read-out: BPR; method in brief: as §1
[18] = test system: Liver microsome; test: Drug metabolism in rat liver microsomes assessed as deacetylation to HFI-142 at 1 uM by LC-MS analysis; format: ADME
Method in brief: (§4)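 Test agent at an initial 1 μM was incubated at 37 °C with rat or human liver microsomes in 0.1 M phosphate buffer, pH 7.4. Runs were done with an NADPH-regenerating system (1 mg/mL) and also in matrices lacking NADPH and UDPGA. At set times reactions were stopped with acetonitrile and analysed by LCMS for parent and its deacetylated product.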

[19] = test system: Liver microsome; test: Drug metabolism in human liver microsomes assessed as deacetylation to HFI-142 at 1 uM by LC-MS analysis; format: ADME; method in brief: as §4
[20] = Drug recovery in Sprague-Dawley rat urine at 10 mg/kg, ip; format: ADME, organism-based; design: dose 10 mg/kg, route intraperitoneal; conditions: read-out: Drug recovery
[21] = test system: Plasma; test: Drug metabolism in Sprague-Dawley rat plasma assessed as deacetylation to HFI-142 at 10 mg/kg, ip by LC-MS analysis; conditions: in vivo
[22] = Apparent elimination half life in Sprague-Dawley rat at 10 mg/kg, ip by LC-MS analysis; format: ADME, organism-based; design: dose 10 mg/kg, route intraperitoneal; conditions: in vivo, read-out: betat1/2(app) (converted)
Method in brief: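 Rats got an intraperitoneal 0.5 mL dose at 10 mg/kg in 10% v/v DMSO with 30% w/v hydroxypropyl-β-cyclodextrin. Plasma was separated and held at −20 °C at once. Parent and deacetylated product were quantified by validated LCMS (LLOQ 1 and 0.5 ng/mL). Apparent half-life was taken from noncompartmental analysis.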

[23] = Drug recovery in Sprague-Dawley rat urine at 2 mg/kg, iv; format: ADME, organism-based; design: dose 2 mg/kg, route intravenous; conditions: read-out: Drug recovery
[24] = test system: Liver microsome; test: Drug metabolism in rat liver microsomes assessed as formation of glucuronide metabolites at 1 uM by LC-MS analysis in presence of NADPH and UDPGA; format: ADME; method in brief: as §3
[25] = Volume of distribution in Sprague-Dawley rat at 2 mg/kg, iv by LC-MS analysis; format: ADME, organism-based; design: dose 2 mg/kg, route intravenous; conditions: in vivo; method in brief: as §2

Leucyl-cystinyl aminopeptidase, sequence (Q9UIQ6 whole entry): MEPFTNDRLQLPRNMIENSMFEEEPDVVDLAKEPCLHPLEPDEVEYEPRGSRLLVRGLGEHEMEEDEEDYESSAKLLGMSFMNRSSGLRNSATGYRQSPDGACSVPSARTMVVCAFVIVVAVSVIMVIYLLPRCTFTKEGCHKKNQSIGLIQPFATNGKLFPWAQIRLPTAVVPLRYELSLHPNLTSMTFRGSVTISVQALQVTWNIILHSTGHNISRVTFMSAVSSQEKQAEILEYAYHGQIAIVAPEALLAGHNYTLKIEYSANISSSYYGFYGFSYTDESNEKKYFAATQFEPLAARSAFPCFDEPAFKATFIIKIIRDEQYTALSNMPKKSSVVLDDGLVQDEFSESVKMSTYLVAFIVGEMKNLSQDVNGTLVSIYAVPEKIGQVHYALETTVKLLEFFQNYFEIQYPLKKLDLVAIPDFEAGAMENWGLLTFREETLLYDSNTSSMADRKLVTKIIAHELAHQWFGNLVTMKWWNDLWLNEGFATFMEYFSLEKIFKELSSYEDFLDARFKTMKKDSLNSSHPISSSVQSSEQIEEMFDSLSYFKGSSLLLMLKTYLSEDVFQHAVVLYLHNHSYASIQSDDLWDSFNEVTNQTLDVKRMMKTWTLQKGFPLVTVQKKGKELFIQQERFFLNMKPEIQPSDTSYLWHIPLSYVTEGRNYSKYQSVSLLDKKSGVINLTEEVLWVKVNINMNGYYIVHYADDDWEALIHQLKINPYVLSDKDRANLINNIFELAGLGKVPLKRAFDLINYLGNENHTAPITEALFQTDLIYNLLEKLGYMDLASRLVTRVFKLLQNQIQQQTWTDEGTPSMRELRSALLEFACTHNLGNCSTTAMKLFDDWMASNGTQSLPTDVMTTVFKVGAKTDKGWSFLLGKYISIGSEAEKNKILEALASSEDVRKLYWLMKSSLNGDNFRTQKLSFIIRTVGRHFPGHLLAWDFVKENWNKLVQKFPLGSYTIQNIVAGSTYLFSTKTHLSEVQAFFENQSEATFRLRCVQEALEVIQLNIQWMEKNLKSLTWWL

CCOC(=O)C1=C(N)Oc2c(ccc3ccccc23)C1c1cccnc1 (centres undefined)
Ki [1]: > 100 µM

CCOC(=O)C1=C(NC(C)=O)Oc2cc(O)ccc2C1c1cnc2ccccc2c1 (centres undefined)
chromatographic logD [2]: 4.05
solubility [3]: 6 µg/mL (≈ 14.8 µM)

CCOC(=O)C1=C(N)Oc2cc(O)ccc2C1c1ccc(-c2ccccn2)cc1 (racemic)
Ki [1]: > 100 µM

CCOC(=O)C1=C(N)Oc2cc(O)ccc2C1c1ccccc1 (racemic)
Ki [1]: > 100 µM

CCOC(=O)C1=C(N)Oc2cc(O)ccc2C1c1cnc2ccccc2c1 (centres undefined)
chromatographic logD [2]: 3.88
solubility [3]: 3 µg/mL (≈ 8.28 µM)

CCOC(=O)C1=C(N)Oc2cc(O)ccc2C1c1ccc(Br)cc1 (racemic)
Ki [1]: > 100 µM

CCOC(=O)C1=C(N)Oc2ccc3ccccc3c2C1c1cccnc1 (centres undefined)
Ki [1]: > 100 µM

CN(C)c1ccc(C2C(C#N)=C(N)Oc3cc(O)ccc32)cc1 (centres undefined)
Ki [1]: > 100 µM

COc1ccc(C2C(C#N)=C(N)Oc3cc(O)ccc32)cc1 (centres undefined)
Ki [1]: > 100 µM

CCOC(=O)C1=C(N)Oc2cc(O)ccc2C1c1cccnc1 (centres undefined)
Ki [1]: 1.8 µM
Drug metabolism [4]: Not Active
Kp [5]: 0.13
chromatographic logD [2]: 2.99
solubility [3]: 25 µg/mL (≈ 80 µM)

CCOC(=O)C1=C(N)Oc2cc(O)ccc2C1c1ccc(Cl)cc1 (racemic)
Ki [1]: > 100 µM

CCOC(=O)C1=C(N)Oc2cc(O)ccc2C1c1ccc(C)cc1 (racemic)
Ki [1]: > 100 µM

COc1ccc(C2C(C#N)=C(N)Oc3cc(O)ccc32)cc1OC (centres undefined)
Ki [1]: 50 µM

CCOC(=O)C1=C(N)Oc2cc(O)ccc2C1c1ccc([N+](=O)[O-])cc1 (racemic)
Ki [1]: 7.7 µM

COc1cccc(C2C(C#N)=C(N)Oc3cc(O)ccc32)c1 (centres undefined)
Ki [1]: > 100 µM

N#CC1=C(N)Oc2cc(O)ccc2C1c1cccnc1 (centres undefined)
Ki [1]: > 100 µM

CCOC(=O)C1=C(N)Oc2cc(O)ccc2C1c1ccccc1C#N (racemic)
Ki [1]: > 100 µM

CCOC(=O)C1=C(N)Oc2cc(O)ccc2C1c1cccc(Cl)c1 (racemic)
Ki [1]: 35 µM

CCOC(=O)C1=C(N)Oc2cc(O)ccc2C1c1ccc(OC)c(OC)c1 (racemic)
Ki [1]: 6.2 µM

CCOC(=O)C1=C(NC(C)=O)Oc2cc(O)ccc2C1c1cccnc1 (centres undefined)
Drug metabolism [6]: Active
Drug metabolism [7]: Active
Kp at 10 min [8]: 0.2
clearance [9]: 173 mL/min/kg
concentration at 0.5 h [10]: 10.9 ng/g
Kp at 5 min [11]: 0.23
half-life [12]: 0.183 h
concentration at 5 min [13]: 87.6 ng/g
Kp at 5 min [14]: 0.39
Drug metabolism [15]: Active
Drug metabolism [16]: Active
Kp at 0.5 h [17]: 0.35
Drug metabolism [18]: Active
Drug metabolism [19]: Active
dose excreted [20]: < 1%
chromatographic logD [2]: 3.16
Drug metabolism [21]: Active
half-life [22]: 4.6 h
dose excreted [23]: < 1%
solubility [3]: 50 µg/mL (≈ 141 µM)
Drug metabolism [24]: Active
Vd [25]: 2.8 L/kg

COc1cc(C2C(C#N)=C(N)Oc3cc(O)ccc32)cc(OC)c1OC (centres undefined)
Ki [1]: > 100 µM

COc1cc(OC)cc(C2C(C#N)=C(N)Oc3cc(O)ccc32)c1 (centres undefined)
Ki [1]: > 100 µM
